Measurements taken from ChEMBL document CHEMBL1125386, “Small atrial natriuretic peptide analogues: design, synthesis, and structural requirements for guanylate cyclase activation” (J Med Chem, 1992).
Where a SMILES comes first, the peptide text is derived from it. Bridges are numbered along the chain shown (N, C = ends).

How the values were obtained:
Oryctolagus cuniculus [1] = organism: Oryctolagus cuniculus; experiment: In vitro vasorelaxant potency at dose 10 e -8 to 10 e-4 M using rabbit aortic rings precontracted with histamine; assay type: functional; details: Aorta
Procedure, shortened: (§1)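 Rabbit aortic rings (4–5 mm) in Krebs-Henseleit buffer, gassed 95:5 O2/CO2, pH 7.4, isometric tension, baseline 2 g held 2 h. Rings contracted with 3 μM histamine, then six cumulative half-log peptide increments over 90 min, range 10⁻⁸ to 10⁻⁴ M. Triplicate determinations.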

[2] = In vitro Biological half-life in crude homogenate of rabbit renal cortex; assay type: ADME, tissue-based, Oryctolagus cuniculus
[3] = system: Atrial natriuretic peptide receptor 1 (Oryctolagus cuniculus); experiment: Binding affinity towards the low-affinity site atrionatriuretic peptide receptor 1 of rabbit adrenal membrane
Oryctolagus cuniculus [4] = organism: Oryctolagus cuniculus; experiment: Compound was evaluated for the intrinsic vasorelaxation (i.vr) in a standard tissue bath preparation using rabbit aortic rings precontracted with histamine; assay type: functional, Aorta; procedure, shortened: as §1
[5] = system: Atrial natriuretic peptide receptor 1 (Oryctolagus cuniculus); experiment: Binding affinity for low-affinity site Atrial natriuretic peptide receptor 1 of rabbit adrenal membrane; details: Adrenal gland

KL [5] | Molecule | EC50 (Oryctolagus cuniculus [1]) | other results
– | CC[C@H](C)[C@@H]1NC(=O)[C@H](CCCN=C(N)N)NC(=O)CNC(=O)CNC(=O)[C@H](Cc2ccccc2)NC(=O)CCNC(=O)[C@@H](NC(=O)[C@H](CO)NC(=O)[C@@H](N)CO)CSSC[C@@H](C(=O)N[C@@H](Cc2ccccc2)C(=O)N[C@@H](CCCN=C(N)N)C(=O)O)NC(=O)[C@H]([C@@H](C)CC)NC(=O)[C@H](CCCN=C(N)N)NC(=O)[C@H](CC(=O)O)NC1=O | 1.8 µM | –
– | CC[C@H](C)[C@@H]1NC(=O)[C@@H](CCCN=C(N)N)NC(=O)CNC(=O)CNC(=O)[C@@H](Cc2ccccc2)NC(=O)C(C)NC(=O)[C@H](NC(=O)[C@H](CO)NC(=O)[C@@H](N)CO)CSSC[C@H](C(=O)N[C@H](Cc2ccccc2)C(=O)N[C@H](CCCN=C(N)N)C(=O)O)NC(=O)[C@@H]([C@@H](C)CC)NC(=O)[C@H](CCCN=C(N)N)NC(=O)[C@@H](CC(=O)O)NC1=O (stereo in doubt) | 0.36 µM | half-life [2]: 5.3 min; KL [3]: 710 nM
– | NC(=O)C[C@H](N)C(=O)N[C@@H](CO)C(=O)N[C@@H](Cc1ccccc1)C(=O)N[C@@H](CCCN=C(N)N)C(=O)O (H-NSFR-OH) | – | Intrinsic vasorelaxation (Oryctolagus cuniculus [4]): 0.16 fraction of rANP max
– | CC[C@H](C)[C@@H]1NC(=O)[C@H](CCCN=C(N)N)NC(=O)CNC(=O)CNC(=O)[C@H](Cc2ccccc2)NC(=O)[C@@H](NC(=O)[C@H](CO)NC(=O)[C@@H](N)CO)CSSC[C@@H](C(=O)N[C@@H](CC(N)=O)C(=O)N[C@@H](CO)C(=O)O)NC(=O)[C@H]([C@@H](C)CC)NC(=O)[C@H](CCCN=C(N)N)NC(=O)[C@H](CC(=O)O)NC1=O (H-SSCFGGRIDRICNS-OH; disulfide 3-12) | > 10 µM | –
– | H-FGGRIDRI-OH | – | Intrinsic vasorelaxation (Oryctolagus cuniculus [4]): 0.57 fraction of rANP max
6500 nM | CC[C@H](C)[C@@H]1NC(=O)[C@@H](CCCN=C(N)N)NC(=O)CNC(=O)CNC(=O)[C@@H](C2CCCCC2)NC(=O)CCSSC[C@H](C(N)=O)NC(=O)[C@@H](CCCN=C(N)N)NC(=O)[C@@H](Cc2ccccc2)NC(=O)[C@@H]([C@@H](C)CC)NC(=O)[C@H](CCCN=C(N)N)NC(=O)[C@@H](CC(=O)O)NC1=O | – | –
230 nM | CC[C@H](C)[C@@H]1NC(=O)[C@@H](CCCN=C(N)N)NC(=O)CNC(=O)CNC(=O)[C@@H](C2CCCCC2)NC(=O)[C@H](NC(=O)[C@H](N)CCCN=C(N)N)CSSC[C@H](C(N)=O)NC(=O)[C@@H](CCCN=C(N)N)NC(=O)[C@H](Cc2ccccc2)NC(=O)[C@@H](C)NC(=O)[C@H](CCCN=C(N)N)NC(=O)[C@@H](CC(=O)O)NC1=O | – | –
58 nM | CC[C@H](C)[C@@H]1NC(=O)[C@H]2CCCCNC(=O)C[C@@H](NC1=O)C(=O)N[C@@H](CCCN=C(N)N)C(=O)N[C@H]([C@@H](C)CC)C(=O)N[C@@H](Cc1ccccc1)C(=O)N[C@H](CCCN=C(N)N)C(=O)N[C@@H](C(N)=O)CSSC[C@@H](NC(=O)[C@H](N)CCCN=C(N)N)C(=O)N[C@H](C1CCCCC1)C(=O)NCC(=O)NCC(=O)N2 | – | –
– | CC[C@H](C)[C@@H]1NC(=O)[C@H](CCCN=C(N)N)NC(=O)CNC(=O)CNC(=O)[C@H](Cc2ccccc2)NC(=O)[C@@H](N)CSSC[C@@H](C(=O)N[C@@H](Cc2ccccc2)C(=O)N[C@@H](CCCN=C(N)N)C(=O)O)NC(=O)[C@H]([C@@H](C)CC)NC(=O)[C@H](CCCN=C(N)N)NC(=O)[C@H](CC(=O)O)NC1=O (H-CFGGRIDRICFR-OH; disulfide 1-10) | 4.9 µM | –
– | H-SSCFGGR-OH | – | Intrinsic vasorelaxation (Oryctolagus cuniculus [4]): 0 fraction of rANP max
– | CC[C@H](C)[C@@H]1NC(=O)[C@H](CCCN=C(N)N)NC(=O)CNC(=O)CNC(=O)[C@H](Cc2ccccc2)NC(=O)[C@@H](NC(=O)[C@H](CO)NC(=O)[C@@H](N)CO)CSSC[C@@H](C(=O)N[C@@H](Cc2ccccc2)C(=O)N[C@@H](CCCN=C(N)N)C(=O)O)NC(=O)[C@H]([C@@H](C)CC)NC(=O)[C@H](CCCN=C(N)N)NC(=O)[C@H](CC(=O)O)NC1=O | 3 µM | half-life [2]: 4.7 min
800 nM | CC[C@H](C)[C@@H]1NC(=O)[C@@H](CCCN=C(N)N)NC(=O)CNC(=O)CNC(=O)[C@@H](C2CCCCC2)NC(=O)[C@H](N)CSSC[C@H](C(N)=O)NC(=O)[C@@H](CCCN=C(N)N)NC(=O)[C@H](Cc2ccccc2)NC(=O)[C@@H](C)NC(=O)[C@H](CCCN=C(N)N)NC(=O)[C@@H](CC(=O)O)NC1=O | – | –
680 nM | CC(C)C[C@@H]1NC(=O)[C@@H](CCCN=C(N)N)NC(=O)CNC(=O)CNC(=O)[C@@H](Cc2ccccc2)NC(=O)[C@@H](C)NC(=O)[C@H](NC(=O)[C@H](CO)NC(=O)[C@@H](N)CO)CSSC[C@H](C(=O)N[C@H](Cc2ccccc2)C(=O)N[C@H](CCCN=C(N)N)C(=O)O)NC(=O)[C@@H](CC(C)C)NC(=O)[C@H](CCCN=C(N)N)NC(=O)[C@@H](CC(=O)O)NC1=O | – | –
– | H-SSCFG-OH | – | Intrinsic vasorelaxation (Oryctolagus cuniculus [4]): 0.03 fraction of rANP max
260 nM | CC[C@H](C)[C@@H]1NC(=O)[C@@H](CCCN=C(N)N)NC(=O)CNC(=O)CNC(=O)[C@@H](C2CCCCC2)NC(=O)[C@H](NC(=O)[C@H](N)CCCN=C(N)N)CSSC[C@H](C(N)=O)NC(=O)[C@@H](CCCN=C(N)N)NC(=O)[C@H](Cc2ccccc2)NC(=O)[C@@H]([C@@H](C)CC)NC(=O)[C@H](CCCN=C(N)N)NC(=O)CNC1=O | – | –
– | CC[C@H](C)[C@@H]1NC(=O)[C@H](CCCN=C(N)N)NC(=O)CNC(=O)CNC(=O)[C@H](Cc2ccccc2)NC(=O)CNC(=O)[C@@H](NC(=O)[C@H](CO)NC(=O)[C@@H](N)CO)CSSC[C@@H](C(=O)N[C@@H](Cc2ccccc2)C(=O)N[C@@H](CCCN=C(N)N)C(=O)O)NC(=O)[C@H]([C@@H](C)CC)NC(=O)[C@H](CCCN=C(N)N)NC(=O)[C@H](CC(=O)O)NC1=O | 0.12 µM | half-life [2]: 3.2 min
680 nM | CC[C@H](C)[C@@H]1NC(=O)[C@@H](CCCN=C(N)N)NC(=O)CNC(=O)CNC(=O)[C@@H](Cc2ccccc2)NC(=O)[C@H](NC(=O)[C@H](N)CCCN=C(N)N)CSSC[C@H](C(=O)O)NC(=O)[C@@H](CCCN=C(N)N)NC(=O)[C@H](Cc2ccccc2)NC(=O)[C@@H]([C@@H](C)CC)NC(=O)[C@H](CCCN=C(N)N)NC(=O)[C@@H](CC(C)C)NC1=O | – | –
– | H-RIDRIG-OH | – | Intrinsic vasorelaxation (Oryctolagus cuniculus [4]): 0.7 fraction of rANP max
– | CC[C@H](C)[C@@H]1NC(=O)[C@H](CCCN=C(N)N)NC(=O)CNC(=O)CNC(=O)[C@@H](Cc2ccccc2)NC(=O)[C@@H](NC(=O)[C@H](CO)NC(=O)[C@@H](N)CO)CSSC[C@@H](C(=O)N[C@@H](Cc2ccccc2)C(=O)N[C@@H](CCCN=C(N)N)C(=O)O)NC(=O)[C@H]([C@@H](C)CC)NC(=O)[C@H](CCCN=C(N)N)NC(=O)[C@H](CC(=O)O)NC1=O | > 10 µM | half-life [2]: 5.8 min
160 nM | CC[C@H](C)[C@@H]1NC(=O)[C@@H](CCCN=C(N)N)NC(=O)CNC(=O)CNC(=O)[C@@H](C2CCCCC2)NC(=O)[C@H](NC(=O)[C@@H](CO)NC(=O)[C@H](N)CO)CSSC[C@H](C(=O)O)NC(=O)[C@@H](CCCN=C(N)N)NC(=O)[C@H](Cc2ccccc2)NC(=O)[C@@H]([C@@H](C)CC)NC(=O)[C@H](CCCN=C(N)N)NC(=O)[C@@H](CC(=O)O)NC1=O | – | –
– | CC[C@H](C)[C@@H]1NC(=O)[C@H](CCCN=C(N)N)NC(=O)CNC(=O)CNC(=O)[C@H](Cc2ccccc2)NC(=O)CN(C)C(=O)[C@@H](NC(=O)[C@H](CO)NC(=O)[C@@H](N)CO)CSSC[C@@H](C(=O)N[C@@H](Cc2ccccc2)C(=O)N[C@@H](CCCN=C(N)N)C(=O)O)NC(=O)[C@H]([C@@H](C)CC)NC(=O)[C@H](CCCN=C(N)N)NC(=O)[C@H](CC(=O)O)NC1=O | > 1 µM | –
– | CC[C@H](C)[C@@H]1NC(=O)[C@H](CCCN=C(N)N)NC(=O)[C@H](CC(=O)O)NC(=O)[C@H]([C@@H](C)CC)NC(=O)[C@H](CCCN=C(N)N)NC(=O)CNC(=O)CNC(=O)[C@H](Cc2ccccc2)NC(=O)[C@@H](N)CSSC[C@@H](C(=O)O)NC1=O (H-CFGGRIDRIC-OH; disulfide 1-10) | 3.8 µM | –
– | CC[C@H](C)[C@@H]1NC(=O)[C@H](CCCN=C(N)N)NC(=O)[C@H](CC(=O)O)NC(=O)[C@H]([C@@H](C)CC)NC(=O)[C@H](CCCN=C(N)N)NC(=O)CNC(=O)CNC(=O)[C@H](Cc2ccccc2)NC(=O)[C@@H](NC(=O)[C@H](CO)NC(=O)[C@@H](N)CO)CSSC[C@@H](C(=O)O)NC1=O (H-SSCFGGRIDRIC-OH; disulfide 3-12) | 5.2 µM | –
– | CC[C@H](C)[C@@H]1NC(=O)[C@H](CCCN=C(N)N)NC(=O)CNC(=O)CNC(=O)[C@H](Cc2ccccc2)NC(=O)[C@@H](CC2CCCCC2)NC(=O)[C@@H](NC(=O)[C@H](CO)NC(=O)[C@@H](N)CO)CSSC[C@@H](C(=O)N[C@@H](Cc2ccccc2)C(=O)N[C@@H](CCCN=C(N)N)C(=O)O)NC(=O)[C@H]([C@@H](C)CC)NC(=O)[C@H](CCCN=C(N)N)NC(=O)[C@H](CC(=O)O)NC1=O | 0.43 µM | –
96 nM | CC[C@H](C)[C@@H]1NC(=O)[C@@H](CCCN=C(N)N)NC(=O)CNC(=O)CNC(=O)[C@@H](C2CCCCC2)NC(=O)[C@H](NC(=O)[C@H](N)CCCN=C(N)N)CSSC[C@H](C(N)=O)NC(=O)[C@@H](CCCN=C(N)N)NC(=O)[C@H]2Cc3ccccc3CN2C(=O)[C@@H]([C@@H](C)CC)NC(=O)[C@H](CCCN=C(N)N)NC(=O)[C@@H](CC(=O)O)NC1=O | – | –
– | CC[C@H](C)[C@@H]1NC(=O)[C@@H](CCCN=C(N)N)NC(=O)CNC(=O)CNC(=O)[C@@H](Cc2ccccc2)NC(=O)C(C(C)C)NC(=O)[C@H](NC(=O)[C@H](CO)NC(=O)[C@@H](N)CO)CSSC[C@H](C(=O)N[C@H](Cc2ccccc2)C(=O)N[C@H](CCCN=C(N)N)C(=O)O)NC(=O)[C@@H]([C@@H](C)CC)NC(=O)[C@H](CCCN=C(N)N)NC(=O)[C@@H](CC(=O)O)NC1=O (stereo in doubt) | 0.024 µM | KL [3]: 130 nM

Molecule | KL [5] | EC50 (Oryctolagus cuniculus [1]) | other results
CC[C@H](C)[C@@H]1NC(=O)[C@@H](CCCN=C(N)N)NC(=O)CNC(=O)CNC(=O)[C@@H](C2CCCCC2)NC(=O)[C@H](NC(=O)[C@H](N)CCCN=C(N)N)CSSC[C@H](C(N)=O)NC(=O)[C@@H](C)NC(=O)CNC(=O)[C@@H]([C@@H](C)CC)NC(=O)[C@H](CCCN=C(N)N)NC(=O)[C@@H](CC(=O)O)NC1=O | 1200 nM | – | –
